Assay results reported in ChEMBL document CHEMBL1147977, “UDP acting at P2Y6 receptors is a mediator of microglial phagocytosis” (2007).
Calls of active or inactive are those of the source. The calls are words filed in the database; no cut-off is given here.

Assays:
[1] = Induction of phagocytosis in Wistar rat microglia assessed as uptake of microspheres at 100 uM after 20 mins by FACS; type: functional
How it was run: (§1)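 Rat primary cultured microglia incubated with agonist for 20 min, with UDP tested at 5–1,000 μM, in the presence of fluorescent latex microspheres. Bead uptake is quantified by FACS, and results are expressed relative to uptake with 100 μM UDP alone. Values are means ± s.e.m. of about three or four experiments.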

[2] = test system: Microglia; test: Effect on formation of phagosome-like vacuoles in Wistar rat microglia at 100 uM after 5 mins; type: functional, cell-based
How it was run: (§2)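 Rat primary cultured microglia stimulated for 5 min with 100 μM UDP or 10 μM ATP, then fixed, permeabilized and stained with phalloidin. Membrane ruffles and other actin structures are assessed by microscopy.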

[3] = biological target: P2Y purinoceptor 6 (Rattus norvegicus) (UniProt Q63371); test: Activity at P2Y6 receptor in Wistar rat microglia assessed as inhibition of intracellular calcium concentration at 100 uM in presence of suramin by ratiometric fura-2 fluorescence method; type: functional, cell-based
Chain of P2Y purinoceptor 6 (Rattus norvegicus) (Q63371 whole entry): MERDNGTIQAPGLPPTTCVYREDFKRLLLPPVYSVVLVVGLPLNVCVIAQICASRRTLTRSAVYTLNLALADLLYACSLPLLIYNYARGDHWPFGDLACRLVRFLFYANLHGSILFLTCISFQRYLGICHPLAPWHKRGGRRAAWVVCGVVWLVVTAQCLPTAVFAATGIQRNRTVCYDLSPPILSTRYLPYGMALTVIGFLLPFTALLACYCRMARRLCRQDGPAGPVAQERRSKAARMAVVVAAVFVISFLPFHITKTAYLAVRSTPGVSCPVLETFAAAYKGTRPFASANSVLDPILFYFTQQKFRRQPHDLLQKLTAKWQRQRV
How it was run: (§3)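 Cultured rat primary microglia. Intracellular Ca2+ measured as the change in the 340/380 nm Fura-2 fluorescence ratio after stimulation with 100 μM UDP, alone or with inhibitors. The maximal UDP-alone response is the control, and responses are expressed as percent of control. Values are means ± s.e.m. of 24–36 cells from at least three independent experiments.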

[4] = test system: Microglia; test: Reversal of drug-induced phagocytosis in Wistar rat microglia at 100 uM in presence of staurosporine; type: functional, cell-based
How it was run: (§4)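 Rat primary cultured microglia stimulated with 100 μM UDP, with or without reactive blue 2 (30–100 μM), suramin (300 μM), MRS2578 (0.01–3 μM), thapsigargin (1 μM), staurosporine (5 μM) or U73122 (10 μM). Uptake of fluorescent latex microspheres during the 20-min incubation is quantified by FACS. Values are means ± s.e.m.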

[5] = biological target: T1, Cysteinyl leukotriene receptor 1 (Rattus norvegicus) (UniProt Q924T8); test: Agonist activity at CysLT1 receptor in Wistar rat microglia assessed as increase in intracellular calcium concentration at 30 uM by ratiometric fura-2 fluorescence method; type: functional, cell-based
T1 sequence (whole entry): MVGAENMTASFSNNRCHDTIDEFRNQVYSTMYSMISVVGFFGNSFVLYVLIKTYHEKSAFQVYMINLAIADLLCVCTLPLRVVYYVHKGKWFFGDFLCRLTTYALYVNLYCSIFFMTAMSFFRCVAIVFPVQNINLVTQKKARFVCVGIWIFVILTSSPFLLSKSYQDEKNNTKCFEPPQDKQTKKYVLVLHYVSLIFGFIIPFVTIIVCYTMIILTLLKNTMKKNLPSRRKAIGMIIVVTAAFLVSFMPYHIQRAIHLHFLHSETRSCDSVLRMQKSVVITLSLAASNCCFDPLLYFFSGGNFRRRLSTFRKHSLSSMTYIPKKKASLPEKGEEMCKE

[6] = biological target: P2Y purinoceptor 6 (Rattus norvegicus) (UniProt Q63371); test: Activity at P2Y6 receptor in Wistar rat microglia assessed as inhibition of intracellular calcium concentration at 100 uM after 300 secs by ratiometric fura-2 fluorescence method in presence of U73122; type: functional, cell-based; how it was run: as §3
[7] = biological target: P2Y purinoceptor 6 (Rattus norvegicus) (UniProt Q63371); test: Activity at P2Y6 receptor in Wistar rat microglia assessed as inhibition of intracellular calcium concentration at 100 uM after 600 secs by ratiometric fura-2 fluorescence method in presence of thapsigargin; type: functional, cell-based; how it was run: as §3
[8] = test system: Microglia; test: Reversal of drug-induced of phagocytosis in Wistar rat microglia at 100 uM in presence of reactive blue 2; type: functional; how it was run: as §4
[9] = biological target: P2Y purinoceptor 6 (Rattus norvegicus) (UniProt Q63371); test: Activity at P2Y6 receptor in Wistar rat microglia assessed as inhibition of intracellular calcium concentration at 100 uM by ratiometric fura-2 fluorescence method in presence of MRS2578; type: functional, cell-based; how it was run: as §3
[10] = biological target: P2Y purinoceptor 6 (Rattus norvegicus) (UniProt Q63371); test: Activity at P2Y6 receptor in Wistar rat microglia assessed as inhibition of intracellular calcium concentration at 100 uM by ratiometric fura-2 fluorescence method in presence of reactive blue 2; type: functional, cell-based; how it was run: as §3
[11] = test system: Microglia; test: Reversal of drug-induced phagocytosis in Wistar rat microglia at 100 uM in presence of MRS2578; type: functional; how it was run: as §4
[12] = test system: Microglia; test: Effect on formation of phagocytotic cup in Wistar rat microglia at 100 uM after 5 mins; type: functional, cell-based; how it was run: as §2
[13] = test system: Microglia; test: Reversal of drug-induced of phagocytosis in Wistar rat microglia at 100 uM in presence of suramin; type: functional; how it was run: as §4
[14] = biological target: P2Y purinoceptor 6 (Rattus norvegicus) (UniProt Q63371); test: Effect on P2Y6 receptor-mediated cell motility in Wistar rat microglia assessed as formation of lamellipodia-like membrane ruffles at 100 uM after 5 mins; how it was run: as §2
[15] = test system: Microglia; test: Induction of phagocytosis in Wistar rat microglia assessed as uptake of microspheres after 20 mins by FACS; type: functional, cell-based; how it was run: as §1
[16] = biological target: P2Y purinoceptor 6 (Rattus norvegicus) (UniProt Q63371); test: Activity at P2Y6 receptor in Wistar rat microglia assessed as inhibition of intracellular calcium concentration at 100 uM after 600 secs by ratiometric fura-2 fluorescence method in presence of xestospongin C; type: functional, cell-based; how it was run: as §3
[17] = biological target: P2Y purinoceptor 6 (Rattus norvegicus) (UniProt Q63371); test: Agonist activity at P2Y6 receptor in Wistar rat microglia assessed as increase in intracellular calcium concentration by ratiometric fura-2 fluorescence method; type: functional, cell-based
How it was run: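 Rat primary cultured microglia loaded with Fura-2. The rise in [Ca2+]i is read as the change in the 340/380 nm fluorescence ratio. UDP is applied over a concentration range, and the fraction of responding cells is also scored.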

[18] = test system: Microglia; test: Reversal of drug-induced phagocytosis in Wistar rat microglia at 100 uM in presence of U73122; type: functional, cell-based; how it was run: as §4
[19] = test system: Microglia; test: Reversal of drug-induced phagocytosis in Wistar rat microglia at 100 uM in presence of thapsigargin; type: functional, cell-based; how it was run: as §4
[20] = test system: Microglia; test: Effect on formation of F-actin aggregation in Wistar rat microglia at 100 uM after 5 mins; type: functional, cell-based; how it was run: as §2
[21] = biological target: P2Y purinoceptor 6 (Rattus norvegicus) (UniProt Q63371); test: Effect on P2Y6 receptor-mediated cell motility in Wistar rat microglia at 100 uM by chemotaxis assay
How it was run: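 Chemotaxis of cultured primary rat microglia toward agonist (100 μM) assessed in a Dunn chemotaxis chamber.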

[22] = test system: Microglia; test: Effect on formation of filopodia-like protrusions in Wistar rat microglia at 100 uM after 5 mins; type: functional, cell-based; how it was run: as §2
[23] = test system: Microglia; test: Increase in P2Y6 receptor protein expression in Wistar rat microglia; type: functional, cell-based
How it was run: (§5)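 Rats given 10 mg kg⁻¹ i.p.; brain sections immunostained for P2Y₆ receptor and co-stained for microglia (OX42), astrocytes (GFAP) or neurons (NeuN) to assess colocalization.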

[24] = test system: Astrocyte; test: Increase in P2Y6 receptor protein expression in Wistar rat astrocytes; type: functional, cell-based; how it was run: as §5
[25] = test system: Microglia; test: Reversal of increase drug-induced phagocytosis in Wistar rat microglia assessed as uptake of microspheres by FACS in presence of MRS2578; type: functional, cell-based
How it was run: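 Microglia incubated 20 min with supernatant from hippocampal neurons treated ±100 μM kainate for 1 h, with or without 1 μM antagonist; fluorescent latex bead uptake measured by flow cytometry; at least four independent experiments.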

[26] = test system: Hippocampus; test: Reversal of drug-induced phagocytosis in Wistar rat hippocampal CA3 region assessed as increase in number of microglia at 10 mg/kg, ip in presence of MRS2578; type: functional, organism-based; set-up: dose 10 mg/kg
How it was run: (§6)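 Rats given 10 mg kg⁻¹ i.p.; fluorescent microspheres injected into hippocampal CA3, antagonist injected into CA3 (antisense/mismatch oligonucleotide into third ventricle); microspheres taken up or attached by anti-Iba1-stained microglia counted by confocal microscopy; ANOVA with Scheffe test.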

[27] = test system: Microglia; test: Increase in phagocytosis in Wistar rat microglia assessed as uptake of microspheres by FACS; type: functional, cell-based
How it was run: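 Cultured primary rat microglia incubated 20 min with fluorescent latex beads plus agonist (5–1,000 μM); bead uptake quantified by flow cytometry; three experiments.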

[28] = test system: Hippocampus; test: Induction of neuronal loss in Wistar rat hippocampal CA3 region assessed as increase in number of microglia by immunohistochemical analysis; type: functional, tissue-based
How it was run: (§7)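 Rats given 10 mg kg⁻¹ i.p.; 72 h later hippocampal sections double-stained with anti-NeuN (neurons) and anti-Iba1 (microglia) to assess CA1 and CA3 neuronal loss and microglial number.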

[29] = test system: Hippocampus; test: Induction of phagocytosis in Wistar rat hippocampal CA3 region assessed as increase in number of microglia at 10 mg/kg, ip; type: functional, organism-based; set-up: dose 10 mg/kg; how it was run: as §6
[30] = test system: Neuron; test: Increase in UTP level in Wistar rat hippocampal neuron at 10 mg/kg, ip by microdialysis; type: functional, organism-based; set-up: dose 10 mg/kg; settings: Hippocampus, TDE = time-dependent effect
[31] = test system: Neuron; test: Induction of neuronal loss in Wistar rat neurons at 10 mg/kg, ip after 2-3 days; type: functional, organism-based; set-up: dose 10 mg/kg
[32] = test system: Rattus norvegicus; test: Increase in P2Y6 receptor protein expression in Wistar rat brain at 10 mg/kg, ip after 72 hrs by Western blotting; type: functional, organism-based; set-up: dose 10 mg/kg
How it was run: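 Rats given 10 mg kg⁻¹ i.p. (saline-injected controls); brains removed 72 h later and hippocampal P2Y₆ receptor protein quantified by western blot; 8 control and 7 treated experiments.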

[33] = test system: Hippocampus; test: Induction of neuronal loss in Wistar rat hippocampal CA1 region assessed as increase in number of microglia by immunohistochemical analysis; type: functional, tissue-based; how it was run: as §7
[34] = test system: Neuron; test: Increase in UTP level in Wistar rat hippocampal neuron at 100 uM after 1 hr by HPLC in presence of ARL67156
[35] = test system: Neuron; test: Increase in P2Y6 receptor protein expression in Wistar rat neurons; type: functional, cell-based; how it was run: as §5
[36] = test system: Hippocampus; test: Upregulation of P2Y6 receptor mRNA signals in Wistar rat hippocampal CA3 region assessed as increase in number of microglia by in situ hybridization after 3 days; type: functional, tissue-based
How it was run: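 Rats given 10 mg kg⁻¹ i.p.; 3 days later hippocampal sections probed by in situ hybridization with P2Y₆ antisense RNA probe, then stained with anti-Iba1 to identify microglia bearing receptor mRNA in CA3.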

[37] = biological target: P2Y purinoceptor 6 (Rattus norvegicus) (UniProt Q63371); test: Effect on P2Y6 receptor-mediated cell motility in Wistar rat microglia assessed as formation of lamellipodia-like membrane ruffles at 10 uM after 5 mins
How it was run: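 Cultured primary rat microglia stimulated 5 min with agonist, then fixed, permeabilized and phalloidin-stained; lamellipodia-like membrane ruffles scored by microscopy.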

SMILES: Nc1ncnc2c1ncn2[C@@H]1O[C@H](COP(=O)(O)OP(=O)(O)O)[C@@H](O)[C@H]1O [ADENOSINE DIPHOSPHATE]
- Activity [1]: 0.3%

SMILES: O=c1ccn([C@@H]2O[C@H](COP(=O)(O)OP(=O)(O)O)[C@@H](O)[C@H]2O)c(=O)[nH]1
- Activity [2]: Active
- Activity [3]: Active
- Activity [4]: Active
- Activity [5]: Active
- Activity [6]: Active
- Activity [7]: Active
- Activity [8]: Active
- Activity [9]: Active
- Activity [10]: Active
- Activity [11]: Active
- Activity [12]: Active
- Activity [13]: Active
- Activity [14]: inactive
- Activity [15]: Dose-dependent effect
- Activity [16]: Active
- Activity [17]: Dose-dependent effect
- Activity [18]: Active
- Activity [19]: Active
- Activity [20]: Active
- Activity [21]: inactive
- Activity [22]: Active

SMILES: Nc1nc2c(ncn2[C@@H]2O[C@H](COP(=O)(O)OP(=O)(O)O)[C@@H](O)[C@H]2O)c(=O)[nH]1
- Activity [1]: 49.7%

SMILES: C=C(C)[C@H]1CN[C@H](C(=O)O)[C@H]1CC(=O)O [KAINIC ACID]
- Activity [23]: Active
- Activity [24]: inactive
- Activity [25]: Active
- Activity [26]: Active
- Activity [27]: Active
- Activity [28]: Active
- Activity [29]: Active
- Activity [30]: tde
- Activity [31]: Active
- Activity [32]: Active
- Activity [33]: Active
- Activity [34]: 10.5 µM
- Activity [35]: inactive
- Activity [36]: Active

SMILES: Nc1ncnc2c1ncn2[C@@H]1O[C@H](COP(=O)(O)OP(=O)(O)OP(=O)(O)O)[C@@H](O)[C@H]1O
- Activity [21]: Active
- Activity [37]: Active
